Assay [1] addresses Heat shock protein HSP 90-alpha (Homo sapiens, UniProt P07900). Put plainly: Inhibition of FITC-geldanamycin binding to recombinant human full-length C-terminal His-tagged HSP90alpha expressed in Escherichia coli after 3 hrs by fluorescence polarization assay. A general note: Fluorescence polarisation rises when a labelled molecule tumbles more slowly, as on binding a larger partner.

For the next assay, the system named is HCT-116. The assay can be described thus: cells. Format: functional. Particulars: Homo sapiens, HCT-116, 48 h.
For another assay, the target named is Histone deacetylase. Format: cell-based, Homo sapiens. Conditions: hela.
The subject of another assay is A549. The assay can be described thus: Antiproliferative activity against human A549 cells assessed as cell growth inhibition after 48 hrs by sulforhodamine B assay. Format: functional. The method, boiled down:
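Cells seeded at 5000/well overnight; baseline plate fixed with 10% TCA at time of compound addition (T0). Treated with DMSO or graded doses for 48 h, fixed with 10% TCA, stained with 0.4% (w/v) SRB in 1% acetic acid, washed with 1% acetic acid, dye solubilised in 10 mM Trizma base, absorbance at 515 nm. GI50 from T0-corrected growth; at least three independent experiments, SD reported.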
In general terms: Sulforhodamine B stains cellular protein and so reports cell mass.

Another assay deals with NCI-H1975. Put plainly: cells. Particulars: Homo sapiens, NCI-H1975, 48 h. Format: functional.
The species entered for a further assay is Homo sapiens. Put plainly: Selectivity ratio of IC50 for HDAC1 (unknown origin) to IC50 for HDAC6 (unknown origin).
The target of another assay is Histone deacetylase 1 (Homo sapiens, UniProt Q13547). Put plainly: Inhibition of HDAC1 (unknown origin).
A further assay is described as follows: cells. It is filed as ADME, cell-based. Conditions: Homo sapiens, SC9.

Chain of Histone deacetylase 1 (Q13547 whole entry): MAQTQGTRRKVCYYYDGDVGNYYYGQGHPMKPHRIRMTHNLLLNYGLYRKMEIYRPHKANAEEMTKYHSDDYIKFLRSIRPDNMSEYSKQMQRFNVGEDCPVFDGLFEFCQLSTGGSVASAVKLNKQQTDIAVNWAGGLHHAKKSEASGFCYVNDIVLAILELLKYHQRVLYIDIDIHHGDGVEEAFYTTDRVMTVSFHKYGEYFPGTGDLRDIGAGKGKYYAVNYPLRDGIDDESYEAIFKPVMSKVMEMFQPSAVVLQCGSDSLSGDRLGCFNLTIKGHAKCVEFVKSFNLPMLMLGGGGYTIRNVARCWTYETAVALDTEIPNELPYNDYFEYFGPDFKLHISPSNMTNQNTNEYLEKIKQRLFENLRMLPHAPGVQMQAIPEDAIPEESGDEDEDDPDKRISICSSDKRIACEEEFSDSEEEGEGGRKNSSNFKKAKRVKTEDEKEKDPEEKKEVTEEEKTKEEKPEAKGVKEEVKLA

For the compound `CC(C)c1cc(C(=O)N(C)c2ccc(NC(=O)CCCCCC(=O)NO)cc2)c(O)cc1O`, the values for the IC50 (in assay [1]; against Histone deacetylase) were 169 nM and 391 nM, respectively. The GI50 (usually the concentration that inhibits growth by half) in the assay on HCT-116 came to 3780 nM; in the assay on A549 (Homo sapiens, A549, 48 h) it was 2830 nM; in the assay with NCI-H1975, 690 nM.

For `O=C(CCCCCCC(=O)Nc1ccc(-c2cn(Cc3ccc(F)cc3)nn2)cc1)NO`, the Ratio IC50 in the assay filed under Homo sapiens was 51.

On to `CC(C)c1cc(C(=O)N(C)c2cccc(NC(=O)CCCCCCC(=O)NO)c2)c(O)cc1O`, for which the IC50 – broadly, the concentration that gives 50% inhibition – in assay [1] amounted to 302 nM; on Histone deacetylase it was 211 nM. Further, the GI50 in the assay on HCT-116 is 1170 nM; in the assay on A549 (Homo sapiens, A549, 48 h), 2300 nM; in the assay on NCI-H1975 it was 1660 nM.

Take `CC(C)c1cc(C(=O)Nc2ccc(NC(=O)CCCCCCC(=O)NO)cc2)c(O)cc1O`: the IC50 was > 1000 nM in assay [1] and 415 nM at Histone deacetylase. Also, the GI50 with HCT-116 is 5430 nM; in the assay on A549 (Homo sapiens, A549, 48 h), > 10000 nM; in the assay on NCI-H1975 it was > 10000 nM.

As for `CCN(C(=O)c1cc(C(C)C)c(O)cc1O)c1ccc(NC(=O)CCCCCCC(=O)NO)cc1`, the figures for the IC50 (in assay [1]; against Histone deacetylase) were 186 nM and 462 nM, respectively. For the same compound, the GI50 in the assay with HCT-116 is 3560 nM; in the assay with A549 (Homo sapiens, A549, 48 h) it was 5630 nM; with NCI-H1975, 1380 nM.

`O=C(CCCCC[C@@H](NC(=O)c1ccccc1)C(=O)Nc1ccc2ncccc2c1)NO`: the IC50 came to 3.5 nM on Histone deacetylase 1 and 90 nM in the assay “cells”.

`CC(C)c1cc(C(=O)N(c2ccc(NC(=O)CCCCCCC(=O)NO)cc2)C(C)C)c(O)cc1O`: the IC50 (in assay [1]; at Histone deacetylase) was > 1000 nM throughout. For the same compound, the GI50 was > 10000 nM in the assay on HCT-116; > 10000 nM with A549 (Homo sapiens, A549, 48 h); > 10000 nM in the assay on NCI-H1975.

Regarding `O=C(CCCCCCC(=O)Nc1ccccc1)NO` [VORINOSTAT], in assay [1], the IC50 is > 500 nM. In addition, the GI50 in the assay on A549 came out at 1020 nM.

With `O=C(CCCCC[C@@H](NC(=O)c1ccccc1)C(=O)Nc1ccccc1)NO`, the figures for the IC50 against Histone deacetylase 1 and in the assay “cells” were 12.1 nM and 73 nM, respectively.

With `CC(C)c1cc(C(=O)N(C)c2ccc(NC(=O)CCCCCCCCC(=O)NO)cc2)c(O)cc1O`, the GI50 was 590 nM in the assay with HCT-116; 1080 nM in the assay with A549 (Homo sapiens, A549, 48 h); 210 nM with NCI-H1975. Also, the IC50 on Histone deacetylase turned out to be 672 nM.

As to `CC(C)c1cc(C(=O)Nc2cccc(NC(=O)CCCCCCC(=O)NO)c2)c(O)cc1O`, the IC50 was > 1000 nM in assay [1] and 106 nM against Histone deacetylase. The GI50 in the assay on HCT-116 is 6230 nM; in the assay on A549 (Homo sapiens, A549, 48 h), > 10000 nM; with NCI-H1975, > 10000 nM.

As to `CCN(C(=O)c1cc(C(C)C)c(O)cc1O)c1cccc(NC(=O)CCCCCCC(=O)NO)c1`, the IC50 in assay [1] turned out to be 146 nM; on Histone deacetylase it was 126 nM. Further, the GI50 in the assay with HCT-116 worked out at 1120 nM; in the assay with A549 (Homo sapiens, A549, 48 h) it was 1590 nM; in the assay on NCI-H1975 it was 940 nM.

`C=CCNC1=C2C[C@@H](C)C[C@H](OC)[C@H](O)[C@@H](C)/C=C(\C)[C@H](OC(N)=O)[C@@H](OC)/C=C\C=C(/C)C(=O)NC(=CC1=O)C2=O` (stereo in doubt) [TANESPIMYCIN]: the GI50 in the assay on HCT-116 stood at 340 nM; with A549 (Homo sapiens, A549, 48 h), 7.5 nM; in the assay on NCI-H1975, 160 nM. Also, the IC50 against Histone deacetylase is > 1000 nM.

In the case of `CC(C)c1cc(C(=O)Nc2ccccc2NC(=O)CCCCCCC(=O)NO)c(O)cc1O`, the IC50 (in assay [1]; against Histone deacetylase) was > 1000 nM in each case. In addition, the GI50 in the assay with HCT-116 was 4920 nM; in the assay on A549 (Homo sapiens, A549, 48 h), > 10000 nM; in the assay with NCI-H1975 it was > 10000 nM.

The values above are taken from ChEMBL document CHEMBL4373735, “N-alkyl-hydroxybenzoyl anilide hydroxamates as dual inhibitors of HDAC and HSP90, downregulating IFN-γ induced PD-L1 expression” (Eur J Med Chem, 2020).
